The values below come from ChEMBL document CHEMBL2029264, “Indole-based fibrates as potential hypolipidemic and antiobesity agents” (J Med Chem, 2012).

What all share (assay type): functional
Test [1] concerns Rattus norvegicus. The test can be described thus: Antihyperlipidemic activity in Triton WR-1339-induced hyperlipidemic rat assessed as decrease in plasma phospholipid level at 100 mg/kg, po relative to control. Set-up: scale not given: the % may be the effect or the level left. The gist of the method: (§1)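 Triton WR-1339 given to rats to induce hyperlipidemia; oral dosing. Plasma TC, PL, TG in mg/dL; PHLA as […]/h/mL plasma. Mean ± SD of six rats; Triton group compared with control, Triton plus dosed group compared with Triton group.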

Test [2] concerns Rattus norvegicus. The test can be described thus: Antihyperlipidemic activity in Triton WR-1339-induced hyperlipidemic rat assessed as increase in PHLA enzyme level at 100 mg/kg, po. In outline:
as §1

Test [3] deals with Rattus norvegicus. The test can be described thus: Antihyperlipidemic activity in Triton WR-1339-induced hyperlipidemic rat assessed as decrease in plasma triglyceride level at 100 mg/kg, po relative to control. More on the design: scale not given: the % may be the effect or the level left. The gist of the method:
as §1

Test [4] concerns Rattus norvegicus. The test can be described thus: Antihyperlipidemic activity in Triton WR-1339-induced hyperlipidemic rat assessed as decrease in plasma total cholesterol level at 100 mg/kg, po relative to control. More on the design: scale not given: the % may be the effect or the level left. The gist of the method:
as §1

Test [5] relates to Rattus norvegicus. The test can be described thus: Antihyperlipidemic activity in Triton WR-1339-induced hyperlipidemic rat assessed as increase in LCAT enzyme level at 100 mg/kg, po. In outline:
as §1

In test [6] the test system is Rattus norvegicus. The test can be described thus: Antihyperlipidemic activity in HFD-induced hyperlipidemic Charles Foster rat assessed as decrease in plasma VLDL-phospholipid level at 100 mg/kg, po administered for 4 weeks relative to control. More on the design: scale not given: the % may be the effect or the level left. The gist of the method:
(§2)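 After 4 weeks high-fat feeding plus 4 weeks daily dosing, overnight fast, retro-orbital blood into EDTA tubes. Serum split into VLDL, LDL and HDL by polyanionic precipitation; each fraction assayed for TC, PL, TG and apoprotein (mg/dL plasma). Pooled data from 6 rats/group, mean ± SD, dosed groups compared with high-fat group.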

For test [7], the system named is Rattus norvegicus. The test can be described thus: Antihyperlipidemic activity in HFD-induced hyperlipidemic Charles Foster rat assessed as increase in deoxycholic acid excretion in feces at 100 mg/kg/day, po administered for 4 weeks measured after 30 days relative to control. The gist of the method: (§3)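 Rats fed high-fat diet 4 weeks, then diet plus daily dosing 4 weeks. Cholic and deoxycholic acid excreted in feces measured; dosed groups compared with high-fat group, control compared with high-fat group.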

Test [8] deals with Rattus norvegicus. The test can be described thus: Antihyperlipidemic activity in HFD-induced hyperlipidemic Charles Foster rat assessed as decrease in plasma VLDL-apoprotein level at 100 mg/kg, po administered for 4 weeks relative to control. Set-up: scale not given: the % may be the effect or the level left. The gist of the method:
as §2

Test [9] concerns Rattus norvegicus. The test can be described thus: Antihyperlipidemic activity in HFD-induced hyperlipidemic Charles Foster rat assessed as reactivation of LPL activity at 100 mg/kg, po administered for 4 weeks relative to control. The gist of the method: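 Male Charles Foster rats fed high-fat diet 4 weeks, then diet plus daily dosing 4 weeks. Liver homogenized (10% w/v) in cold 100 mM phosphate buffer pH 7.2; total lipolytic LPL activity read as nmol free fatty acid formed/h/mg protein; pooled data from 6 rats/group, mean ± SD.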

Test [10] concerns Rattus norvegicus. The test can be described thus: Antihyperlipidemic activity in HFD-induced hyperlipidemic Charles Foster rat assessed as decrease in plasma LDL-total cholesterol level at 100 mg/kg, po administered for 4 weeks relative to control. Set-up: scale not given: the % may be the effect or the level left. The gist of the method: as §2
In test [11] the test system is Rattus norvegicus. The test can be described thus: Antihyperlipidemic activity in HFD-induced hyperlipidemic Charles Foster rat assessed as decrease in liver total cholesterol level at 100 mg/kg, po administered for 4 weeks relative to control. Set-up: scale not given: the % may be the effect or the level left. In outline: (§4)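 Adult male Charles Foster rats (200−225 g), high-fat diet 4 weeks, then diet plus daily dosing 4 more weeks; overnight fast, sacrifice, liver washed in cold 0.15 M KCl and held at 4 °C. Lipids extracted from liver homogenate in CHCl3/CH3OH (2:1 v/v), TC, PL and TG read in mg/g; pooled data from 6 rats/group, mean ± SD.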

For test [12], the system named is Rattus norvegicus. The test can be described thus: Antihyperlipidemic activity in HFD-induced hyperlipidemic Charles Foster rat assessed as increase in serum LCAT enzyme level at 100 mg/kg, po administered for 4 weeks relative to control. In outline: (§5)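 Male Charles Foster rats (200−225 g): high-fat diet 4 weeks, then diet plus daily dosing 4 weeks. Overnight fast, retro-orbital blood in EDTA (3 mg/mL blood), centrifuged to serum. TC, PL, TG in mg/dL; LCAT as nmol cholesterol released/h/L plasma. Mean ± SD; dosed groups compared with high-fat group, P by significance levels.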

Test [13] relates to Rattus norvegicus. The test can be described thus: Antihyperlipidemic activity in HFD-induced hyperlipidemic Charles Foster rat assessed as increase in [I125]-LDL catabolism in plasma membrane of liver at 100 mg/kg/day, po administered for 4 weeks. The gist of the method: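 Rats on 8 weeks total of high-fat diet, dosed daily for the last 4 weeks, then sacrificed. Human serum LDL radiolabeled with I125; specific binding to liver plasma membrane preparation measured as receptor-mediated LDL catabolism. Mean ± SD, n = 6.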

The subject of test [14] is Rattus norvegicus. The test can be described thus: Antihyperlipidemic activity in HFD-induced hyperlipidemic Charles Foster rat assessed as decrease in plasma LDL-triglyceride level at 100 mg/kg, po administered for 4 weeks relative to control. Set-up: scale not given: the % may be the effect or the level left. The gist of the method: as §2
Test [15] relates to Rattus norvegicus. The test can be described thus: Antihyperlipidemic activity in HFD-induced hyperlipidemic Charles Foster rat assessed as increase in plasma HDL-triglyceride level at 100 mg/kg, po administered for 4 weeks relative to control. In outline: as §2
The test system of test [16] is Rattus norvegicus. The test can be described thus: Antihyperlipidemic activity in HFD-induced hyperlipidemic Charles Foster rat assessed as decrease in serum phospholipid level at 100 mg/kg, po administered for 4 weeks relative to control. More on the design: scale not given: the % may be the effect or the level left. In outline:
as §5

Test [17] concerns Rattus norvegicus. The test can be described thus: Antihyperlipidemic activity in HFD-induced hyperlipidemic Charles Foster rat assessed as decrease in plasma LDL-apoprotein level at 100 mg/kg, po administered for 4 weeks relative to control. Set-up: scale not given: the % may be the effect or the level left. In outline: as §2
For test [18], the system named is Rattus norvegicus. The test can be described thus: Antihyperlipidemic activity in HFD-induced hyperlipidemic Charles Foster rat assessed as decrease in plasma LDL-phospholipid level at 100 mg/kg, po administered for 4 weeks relative to control. More on the design: scale not given: the % may be the effect or the level left. In outline:
as §2

Test [19] has as its system Rattus norvegicus. The test can be described thus: Antihyperlipidemic activity in HFD-induced hyperlipidemic Charles Foster rat assessed as increase in plasma HDL-phospholipid level at 100 mg/kg, po administered for 4 weeks relative to control. The gist of the method:
as §2

Test [20] concerns Rattus norvegicus. The test can be described thus: Antihyperlipidemic activity in HFD-induced hyperlipidemic Charles Foster rat assessed as decrease in liver phospholipid level at 100 mg/kg, po administered for 4 weeks relative to control. More on the design: scale not given: the % may be the effect or the level left. The gist of the method: as §4
Test [21] concerns Rattus norvegicus. The test can be described thus: Antihyperlipidemic activity in HFD-induced hyperlipidemic Charles Foster rat assessed as increase in plasma HDL-total cholesterol level at 100 mg/kg, po administered for 4 weeks relative to control. In outline:
as §2

Test [22] deals with Rattus norvegicus. The test can be described thus: Antihyperlipidemic activity in HFD-induced hyperlipidemic Charles Foster rat assessed as increase in cholic acid excretion in feces at 100 mg/kg/day, po administered for 4 weeks measured after 30 days relative to control. The gist of the method:
as §3

Test [23] has as its system Rattus norvegicus. The test can be described thus: Antihyperlipidemic activity in HFD-induced hyperlipidemic Charles Foster rat assessed as decrease in liver triglyceride level at 100 mg/kg, po administered for 4 weeks relative to control. Set-up: scale not given: the % may be the effect or the level left. The gist of the method: as §4
Test [24] relates to Rattus norvegicus. The test can be described thus: Antihyperlipidemic activity in HFD-induced hyperlipidemic Charles Foster rat assessed as increase in plasma HDL-apoprotein level at 100 mg/kg, po administered for 4 weeks relative to control. In outline: as §2
The subject of test [25] is Rattus norvegicus. The test can be described thus: Antihyperlipidemic activity in HFD-induced hyperlipidemic Charles Foster rat assessed as decrease in plasma VLDL-triglyceride level at 100 mg/kg, po administered for 4 weeks relative to control. More on the design: scale not given: the % may be the effect or the level left. In outline: as §2
The test system of test [26] is Rattus norvegicus. The test can be described thus: Antihyperlipidemic activity in HFD-induced hyperlipidemic Charles Foster rat assessed as decrease in serum triglyceride level at 100 mg/kg, po administered for 4 weeks relative to control. More on the design: scale not given: the % may be the effect or the level left. In outline: as §5
Test [27] has as its system Rattus norvegicus. The test can be described thus: Antihyperlipidemic activity in HFD-induced hyperlipidemic Charles Foster rat assessed as decrease in serum total cholesterol level at 100 mg/kg, po administered for 4 weeks relative to control. More on the design: scale not given: the % may be the effect or the level left. The gist of the method:
as §5

For test [28], the system named is Rattus norvegicus. The test can be described thus: Antihyperlipidemic activity in HFD-induced hyperlipidemic Charles Foster rat assessed as decrease in plasma VLDL-total cholesterol level at 100 mg/kg, po administered for 4 weeks relative to control. Set-up: scale not given: the % may be the effect or the level left. In outline:
as §2

Regarding `Cc1ccc(C)c(OCCCC(C)(C)C(=O)O)c1` [GEMFIBROZIL], the Activity in the test with Rattus norvegicus [1] stood at 35%; with Rattus norvegicus [3], 35%; in the test on Rattus norvegicus [4], 33%; with Rattus norvegicus [5] it was 27 nmol/h/mL. Besides, in the test with Rattus norvegicus [2], the percent increase is 27%.

In the case of `CCOC(=O)C(C)(C)Oc1ccc(C(c2cn(C)c3ccccc23)c2cn(C)c3ccccc23)cc1`, the Activity came out at 9% with Rattus norvegicus [1], 5% with Rattus norvegicus [3] and 10% with Rattus norvegicus [4].

Turning to `CCOC(=O)COc1ccc(C(c2cn(C)c3ccccc23)c2cn(C)c3ccccc23)cc1`, the Activity in the test on Rattus norvegicus [1] was found to be 12%; in the test on Rattus norvegicus [3], 9%; in the test with Rattus norvegicus [4], 10%.

With `CCOC(=O)C(C)Oc1ccc(C(c2cn(C)c3ccccc23)c2cn(C)c3ccccc23)cc1` (stereo not drawn), the Activity in the test on Rattus norvegicus [1] was determined as 6%; in the test on Rattus norvegicus [3], 8%; in the test on Rattus norvegicus [4], 10%.

For `CCOC(=O)C(C)(C)Oc1ccc(C(c2c[nH]c3ccccc23)c2c[nH]c3ccccc23)cc1`, the Activity came to 9% with Rattus norvegicus [1], 6% in the test on Rattus norvegicus [3] and 9% in the test on Rattus norvegicus [4].

As to `CCOC(=O)CCCOc1ccc(C(c2c[nH]c3ccccc23)c2c[nH]c3ccccc23)cc1`, the figures for the Activity with Rattus norvegicus [1], in the test on Rattus norvegicus [3] and in the test on Rattus norvegicus [4] were 15%, 12% and 12%, respectively.

Regarding `CC(C)OC(=O)C(C)(C)Oc1ccc(C(=O)c2ccc(Cl)cc2)cc1` [FENOFIBRATE], the Activity with Rattus norvegicus [6] was determined as 24%; in the test with Rattus norvegicus [7] it was 33%; with Rattus norvegicus [8] it was 35%; in the test on Rattus norvegicus [9] it was 26%; in the test with Rattus norvegicus [10], 28%; in the test with Rattus norvegicus [11], 37%. Moreover, the Activity is recorded as 34% in the test on Rattus norvegicus [12]; 30% in the test on Rattus norvegicus [13]; 27% with Rattus norvegicus [14]; 16% with Rattus norvegicus [15]; 34% in the test on Rattus norvegicus [16]; 28% in the test on Rattus norvegicus [17]. For the same molecule, the Activity in the test with Rattus norvegicus [18] was 28%; in the test with Rattus norvegicus [19], 15%; with Rattus norvegicus [20] it was 33%; in the test with Rattus norvegicus [21], 16%; in the test on Rattus norvegicus [22], 31%; in the test on Rattus norvegicus [23], 34%. For the same molecule, the Activity in the test with Rattus norvegicus [24] is reported as 17%; in the test with Rattus norvegicus [25] it was 30%; in the test with Rattus norvegicus [26], 33%; in the test on Rattus norvegicus [27], 36%; in the test with Rattus norvegicus [28], 28%.

Consider `CCOC(=O)COc1ccc(C(c2c[nH]c3ccccc23)c2c[nH]c3ccccc23)cc1`, for which the Activity in the test on Rattus norvegicus [1] worked out at 25%; in the test on Rattus norvegicus [3], 10%; in the test on Rattus norvegicus [4], 12%.

As for `CCOC(=O)C(C)Oc1ccc(C(c2c(C)[nH]c3ccccc23)c2c(C)[nH]c3ccccc23)cc1` (stereo not drawn), the figures for the Activity in the test with Rattus norvegicus [1], in the test on Rattus norvegicus [3] and in the test with Rattus norvegicus [4] were 5%, 8% and 9%, respectively.

For the molecule `CCOC(=O)C(C)(C)Oc1ccc(C(c2cn(CC)c3ccccc23)c2cn(CC)c3ccccc23)cc1`, the Activity with Rattus norvegicus [1] is 9%; in the test on Rattus norvegicus [3], 9%; with Rattus norvegicus [4] it was 11%.

As for `CCOC(=O)COc1ccc(C(c2cn(CC)c3ccccc23)c2cn(CC)c3ccccc23)cc1`, the Activity was determined as 6% with Rattus norvegicus [1], 10% in the test on Rattus norvegicus [3] and 12% in the test on Rattus norvegicus [4].

For `CCOC(=O)C(C)Oc1ccc(C(c2c(C)n(C)c3ccccc23)c2c(C)n(C)c3ccccc23)cc1` (stereo not drawn), the Activity with Rattus norvegicus [1] was 10%; with Rattus norvegicus [3] it was 6%; in the test on Rattus norvegicus [4] it was 10%.
